Rows were chosen to be rich in hits. Some 2.1% of all compounds tested hit in one or more screens of this group.
Pf gametocyte – P. falciparum stage V gametocyte viability inhibition; P. falciparum stage V gametocytes, ATP luminescence, 24 h; inhibition, % at 10.9 µM; 0.065% of 150,000 active;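 active = inhibition above the mean plus 3 SD of compounds within the control limits, set per campaign, cut at about 38% in these data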;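 also: 0% = DMSO wells and 100% = medium only without gametocytes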
L929 necroptosis – blocks zVAD induced death of L929 cells; L929 zVAD necroptosis rescue, ATP luminescence, 24 h; with zVAD 60 µM; viability rescue, % at 10 µM; 0.38% of 220,000 active; AID 1377;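 active = activation, scaled between plate controls, above about 75%, limit read from the data; inactive = activation under that limit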;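 also: 0% = zVAD with DMSO and 100% = DMSO alone without zVAD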
Wee1 degr inh – human Wee1 degradation inhibition, primary screen; P30291; HeLa Luc-Wee1K328M stability, luciferase luminescence; 100% = proteasome inhibitor MG132 effect; reporter increase, % at 5 µM; 1.2% of 220,000 active; AID 1321;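 active = activation above the mean of all tested compounds plus 3 SD, set per screening run, cut at about 8.8% in these data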;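 also: cells exposed to compound for 20 h before luminescence read; 0% = DMSO alone and 100% = MG132 at 30 µM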
Target sequence (P30291 whole entry K328M): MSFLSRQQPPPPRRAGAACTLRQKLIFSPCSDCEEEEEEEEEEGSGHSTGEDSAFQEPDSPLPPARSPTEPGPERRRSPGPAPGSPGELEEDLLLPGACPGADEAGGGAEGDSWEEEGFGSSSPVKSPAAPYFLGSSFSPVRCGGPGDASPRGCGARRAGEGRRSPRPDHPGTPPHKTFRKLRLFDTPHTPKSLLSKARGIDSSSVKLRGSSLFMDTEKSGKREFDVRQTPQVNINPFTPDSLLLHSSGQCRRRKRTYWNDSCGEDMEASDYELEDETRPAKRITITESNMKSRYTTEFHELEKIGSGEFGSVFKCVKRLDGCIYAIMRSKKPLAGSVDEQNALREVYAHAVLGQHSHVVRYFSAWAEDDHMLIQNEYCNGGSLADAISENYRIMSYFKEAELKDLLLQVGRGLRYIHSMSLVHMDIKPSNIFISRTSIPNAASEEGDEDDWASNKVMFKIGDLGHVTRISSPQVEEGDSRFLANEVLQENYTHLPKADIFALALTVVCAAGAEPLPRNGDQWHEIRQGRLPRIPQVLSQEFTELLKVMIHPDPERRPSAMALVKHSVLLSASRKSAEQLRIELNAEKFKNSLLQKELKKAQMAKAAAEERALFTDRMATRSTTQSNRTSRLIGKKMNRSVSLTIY
RBBP9 inh – blocks human serine hydrolase RBBP9. O75884. recombinant RBBP9, FP-Rh probe fluorescence polarization. inhibition, % at 7.94 µM. 0.2% of 220,000 active. AID 1515;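 active = inhibition above the campaign mean of all tested compounds plus 3 SD, cut at about 14% in these data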;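 also: plate controls were DMSO wells with RBBP9 for no effect and wells lacking RBBP9 protein for full effect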
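Assay system: recombinant human RBBP9; Reagent: Serine-hydrolase probe FP-Rh, 375 nM pre-mixing; Doses: 7.94 µM single dose, 0.794% DMSO; Incubation: 30 min then 45 min, 25 °C; Detection: fluorescence polarization (mP), excitation 525 nm, emission 598 nm; Evaluation: percent inhibition from mP, scaled between DMSO and no-protein wells.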
TNF necrop inh – blocks TNF-alpha induced death of Jurkat FADD-/- cells; AID 463075; Jurkat FADD-/- TNF necroptosis rescue, ATP luminescence, 24 h; 0 = TNF only, 100 = no-TNF cells; 0.068% of 220,000 active; activation (protection from cell death), % at 10 µM;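 active = activation, meaning protection from cell death, of at least 50% relative to plate controls; inactive = activation below 50%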;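 also: necroptosis triggered by 40 ng/mL TNF-alpha added together with compound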
Calpain2 inh – calpain II (pig) inhibition; purified calpain II, fluorogenic peptide substrate, 30 min; inhibition, % at 16 µM; 0.37% of 220,000 active;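 active = inhibition above about 50%, limit read from the data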
zVAD necrop conf – confirmed blocker of zVAD induced death in L929 cells; L929 zVAD-induced necroptosis rescue, ATP luminescence, 24 h; shares compounds with L929 necroptosis; activation (protection from necroptosis), % at 10 µM; 16% of 760 active;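 active = mean protection from necroptosis of at least 50% over duplicate tests; inactive = mean protection below 50%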;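 also: 0% = cells with zVAD alone and 100% = vehicle cells without zVAD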
RBBP9 inh conf – human RBBP9 inhibition, confirmation. shares compounds with RBBP9 inh. recombinant RBBP9, FP-Rh probe fluorescence polarization. inhibition, % at 7.94 µM. 36% of 410 active. AID 1537;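 active = inhibition above the hit cutoff derived for the primary screen, cut at about 15% in these data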;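 also: 0% = RBBP9 with DMSO and 100% = wells lacking RBBP9 protein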
Starred values were filed as active, the others as inactive; . = no result shown.

SMILES	Pf gametocyte	L929 necroptosis	Wee1 degr inh	RBBP9 inh	TNF necrop inh	Calpain2 inh	zVAD necrop conf	others
N#Cc1ccc(NCC(=O)Nc2ccc3c(c2)OCCO3)cc1	-13	66	-5	-3	2	-14	.
Cc1ccc2cc(C#N)c(SCC(=O)NCC3CCCO3)nc2c1 (stereo not drawn)	16	0	-1	-10	-2	14	.
Nc1nc(-c2ccc(Cl)cc2)cc(C(F)(F)F)n1	8	0	0	-5	-6	1	.
COC(=O)Cn1c(CCS(=O)(=O)c2ccc(C)c(C)c2)nc2ccccc21	.	0	-2	-4	2	-20	.
Cc1cccc(CCNC(=O)CCCOc2cc(=O)n(C)c3ccccc23)c1	16	9	0	7	-3	4	.
CCCNS(=O)(=O)c1ccc(CCC(=O)Nc2cc(Cl)ccc2Oc2ccccc2)cc1	.	0	0	-30	-14	8	.
CCc1cccc(C)c1NC(=S)N(CCN(C)C)C(C)c1ccco1 (stereo not drawn)	16	0	1	1	2	14	.
O=C(COC(=O)CCC(=O)c1cccs1)NCc1ccccc1	8	3	1	-1	1	-59	.
COc1cc(/C=N/NC(=O)CN(Cc2ccco2)S(=O)(=O)c2ccccc2)ccc1O	.	2	0	-4	3	-16	.
CC(=O)Nc1nc2ccc(Br)cc2s1	-2	80*	1	-5	-4	16	35
Fc1ccccc1Nc1nc(NCc2ccco2)nc(N2CCOCC2)n1	12	4	-2	-6	2	20	.
Cc1ccc(NC(=O)C(OC(=O)c2ccc(C=O)cc2)c2ccccc2)cc1Cl (stereo not drawn)	.	83*	0	-23	3	-67	19
Cc1[nH][nH]c(=O)c1C(c1ccc(O)c([N+](=O)[O-])c1)c1c(C)[nH][nH]c1=O	11	0	-1	0	-1	34	.
N#C/C(=C(\O)c1ccco1)c1ccccn1	10	105*	3	5	29	-16	57*
Oc1ccc(-c2csc(Nc3ncccn3)n2)cc1O	-8	79*	0	20*	22	14	60*	RBBP9 inh conf=40*
CCc1cc(/C(Cc2csc(C)n2)=N/O)c(O)cc1O	.	2	3	31*	-7	13	.	RBBP9 inh conf=22*
O=C(Nc1cc(S(=O)(=O)N2CCOCC2)ccc1N1CCOCC1)C1CCCO1 (stereo not drawn)	22	2	-3	-5	1	-23	.
O=S(=O)(c1ccc(F)cc1)N1CCN(c2ccc(-c3ccccc3)nn2)CC1	3	5	-1	-8	1	-9	.
CN(CC1CCCO1)S(=O)(=O)c1ccc(C(=O)Nc2nccs2)cc1 (stereo not drawn)	-4	87*	-2	3	61*	-4	103*
CC1=CC(C)(C)N(S(=O)(=O)c2ccc(C)cc2)c2cc(C)ccc21	.	-1	-2	21*	-9	1	.	RBBP9 inh conf=9
CCOC(=O)c1ccc2ncc(C(=O)OCC)c(NCCN3CCOCC3)c2c1	-34	.	.	.	.	.	.
COc1ccc(C(=O)Oc2c(OC)cc(C(=S)N3CCOCC3)cc2OC)cc1OC	-7	.	.	.	.	.	.
O=C(N/N=C/c1cc(Br)cs1)c1ccc2c(c1)OCCO2	22	4	5	3	-10	-9	.
O=C(CN1C(=O)C2C3C=CC(C4CC34)C2C1=O)Nc1cnc2ccccc2c1 (stereo not drawn)	.	75*	-2	-8	5	-6	0
Nc1nc2c(C(=O)N3CCOCC3)nnn2c2ccccc12	25	0	-2	3	2	-322	.
SMILES	Pf gametocyte	L929 necroptosis	Wee1 degr inh	RBBP9 inh	TNF necrop inh	Calpain2 inh	zVAD necrop conf	others
Oc1ccc(-c2[nH]ncc2-c2cnn(-c3ccccc3)c2)c(O)c1	.	79*	0	-6	-3	-25	2
Cc1cc(C(=O)N/N=C/c2ccc[nH]2)n[nH]1	5	89*	2	0	16	26	27
CNC(=O)c1cc(Nc2nnc(-c3ccc(O)cc3)c3ccccc23)ccc1OC	-12	80*	0	-8	-2	-17	2
CC(C)C(=O)N(c1cc2sc(=O)oc2c2ccccc12)S(=O)(=O)c1cccs1	.	0	0	32*	-9	-91	.	RBBP9 inh conf=11
CS(=O)c1ccccc1-c1nc(-c2ccc([N+](=O)[O-])cc2)no1 (stereo not drawn)	-3	.	.	.	.	.	.
CCO[C@H]1OC(C(=O)N2CCCCCCC2)=C[C@@H](c2coc3ccccc3c2=O)[C@@H]1CCCO	.	-1	4	-2	1	0	.
COc1ccc(Cl)cc1S(=O)(=O)N1CCN(c2ccc(F)cc2)CC1	.	0	-1	-9	0	-6	.
Cc1ccc2c(CSc3nnc(C4CC4)n3N)cc(=O)oc2c1	.	-1	-4	0	0	-57	.
CCC(C)(C)NC(=O)/C=C/c1cccs1	8	3	1	18*	3	18	.	RBBP9 inh conf=6
CC(=O)Nc1ccc(S(=O)(=O)N2CCN(Cc3cccs3)CC2)cc1	10	1	2	-6	3	-6	.
Cc1cnc(NC(=O)Nc2ccc(Cl)cc2)s1	-16	78*	3	1	-15	0	0
O=C(Oc1ccc(/C=N/Nc2ccccc2)cc1)c1ccccc1	17	0	-1	-6	-5	3	.
COc1ccc(C2Nc3cccc4cccc(c34)N2)cc1	-16	0	2	25*	-3	-71	.	RBBP9 inh conf=21*
CCCC(CCC)C(=O)Nc1c[nH]c(=O)[nH]c1=O	.	0	-1	17*	0	-18	.	RBBP9 inh conf=6
Cc1cccc(-c2nnc(-c3ccccc3)o2)c1	20	0	-1	-7	-4	8	.
CC(=O)CCc1c(C)[nH]c2ccc(NC(C)=O)cc2c1=O	.	2	4	-10	0	-24	.
COc1cc(/C=C2\Oc3cc(O)ccc3C2=O)ccc1O	.	76*	.	.	-3	-166	27
CCOC(=O)c1cccc(NC(=O)Nc2ccc(OCC)cc2)c1	-12	76*	-2	-6	-2	15	2
NS(=O)(=O)c1ccc(NS(=O)(=O)c2cccs2)cc1	-25	0	-2	-3	-1	11	.
CC(=O)Nc1ccc(OCC[n+]2cccc(C(N)=O)c2)cc1	6	1	-3	14*	0	-14	.	RBBP9 inh conf=8
O=C(c1cc2c(s1)CCCC2)n1cccn1	.	0	-2	42*	-2	7	.	RBBP9 inh conf=11
Oc1ccc(NC(=S)N=Nc2c(O)[nH]c3ccccc23)cc1	-26	4	1	16*	-2	-1	.	RBBP9 inh conf=19*
